# pIC50: −log10 of the molar value.
# What was measured:
# [1] = Selectivity index, ratio of antiproliferative IC50 for HEK293 cells to antiproliferative IC50 for human KB cells; format: toxicity; conditions: HEK293 cells versus KB cells, read-out: Ratio IC50
# How it was run: (§1)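 Selectivity index for harmfulness to normal cells: the normal-cell (Vero or HEK293) CC50 or IC50 over the cancer-cell value from the same assay type. Each value is from sulforhodamine B growth-reduction tests done in triplicate in D-MEM/10% FBS at 37 °C, 5% CO2.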
# [2] = test system: DU-145; assay: Antiproliferative activity in human DU145 cells by sulforhodamine B assay; format: functional, cell-based
# How it was run: (§2)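 Cells grown in D-MEM with 10% (v/v) FBS, 100 U/mL penicillin G and 100 μg/mL streptomycin, at 37 °C under 5% CO2 and 95% humidity. Cytotoxic and antiproliferative effects were measured by the sulforhodamine B method of Skehan et al. CC50 (cytotoxic) or IC50 (antiproliferative) is the concentration giving 50% growth reduction. Docetaxel was the positive control. Triplicate tests.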
# [3] = Selectivity index, ratio of cytotoxic CC50 for African green monkey Vero cells to cytotoxic CC50 for human MDA-MB-231 cells; format: toxicity; conditions: Vero cells versus MDA-MB-231 cells, read-out: Selectivity Index; how it was run: as §1
# [4] = test system: HEp-2; assay: Cytotoxic activity in human Hep2 cells by sulforhodamine B assay; format: functional
# How it was run: (§3)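 Cell lines grown in D-MEM with 10% (v/v) FBS, 100 U/mL penicillin G and 100 μg/mL streptomycin at 37 °C, 5% CO2, 95% humidity. Cytotoxicity was measured by the Skehan method. CC50 was taken as the concentration that reduces cell growth by 50%. Docetaxel served as positive control, and each test was run in triplicate.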
# [5] = Cytotoxic activity in African green monkey Vero cells by sulforhodamine B assay; format: cell-based; conditions: chlorocebus sabaeus; how it was run: as §2
# [6] = Selectivity index, ratio of antiproliferative IC50 for African green monkey Vero cells to antiproliferative IC50 for human SiHa cells; format: toxicity; conditions: Vero cells versus SiHa cells, read-out: Ratio IC50; how it was run: as §1
# [7] = Selectivity index, ratio of antiproliferative IC50 for HEK293 cells to antiproliferative IC50 for human HeLa cells; format: toxicity; conditions: HEK293 cells versus HeLa cells, read-out: Ratio IC50; how it was run: as §1
# [8] = test system: MDA-MB-231; assay: Antiproliferative activity in human MDA-MB-231 cells by sulforhodamine B assay; format: functional, cell-based; how it was run: as §2
# [9] = Selectivity index, ratio of cytotoxic CC50 for African green monkey Vero cells to cytotoxic CC50 for human SiHa cells; format: toxicity; conditions: Vero cells versus SiHa cells, read-out: Selectivity Index; how it was run: as §1
# [10] = test system: KB; assay: Antiproliferative activity in human KB cells by sulforhodamine B assay; format: functional, cell-based; how it was run: as §2
# [11] = Selectivity index, ratio of antiproliferative IC50 for HEK293 cells to antiproliferative IC50 for human MCF7 cells; format: toxicity; conditions: HEK293 cells versus MCF7 cells, read-out: Ratio IC50; how it was run: as §1
# [12] = Selectivity index, ratio of cytotoxic CC50 for African green monkey Vero cells to cytotoxic CC50 for human HeLa cells; format: toxicity; conditions: Vero cells versus HeLa cells, read-out: Selectivity Index; how it was run: as §1
# [13] = test system: HEp-2; assay: Antiproliferative activity in human Hep2 cells by sulforhodamine B assay; format: functional, cell-based; how it was run: as §2
# [14] = test system: HeLa; assay: Cytotoxic activity in human HeLa cells by sulforhodamine B assay; format: functional; how it was run: as §3
# [15] = test system: Vero; assay: Antiproliferative activity in African green monkey Vero cells by sulforhodamine B assay; format: cell-based; conditions: Chlorocebus sabaeus; how it was run: as §2
# [16] = Selectivity index, ratio of cytotoxic CC50 for HEK293 cells to cytotoxic CC50 for human HeLa cells; format: toxicity; conditions: HEK293 cells versus HeLa cells, read-out: Selectivity Index; how it was run: as §1
# [17] = Selectivity index, ratio of cytotoxic CC50 for HEK293 cells to cytotoxic CC50 for human MCF7 cells; format: toxicity; conditions: HEK293 cells versus MCF7 cells, read-out: Selectivity Index; how it was run: as §1
# [18] = Selectivity index, ratio of cytotoxic CC50 for African green monkey Vero cells to cytotoxic CC50 for human MCF7 cells; format: toxicity; conditions: Vero cells versus MCF7 cells, read-out: Selectivity Index; how it was run: as §1
# [19] = test system: KB; assay: Cytotoxic activity in human KB cells by sulforhodamine B assay; format: functional; how it was run: as §3
# [20] = Selectivity index, ratio of cytotoxic CC50 for African green monkey Vero cells to cytotoxic CC50 for human KB cells; format: toxicity; conditions: Vero cells versus KB cells, read-out: Selectivity Index; how it was run: as §1
# [21] = Selectivity index, ratio of antiproliferative IC50 for African green monkey Vero cells to antiproliferative IC50 for human KB cells; format: toxicity; conditions: Vero cells versus KB cells, read-out: Ratio IC50; how it was run: as §1
# [22] = Selectivity index, ratio of antiproliferative IC50 for African green monkey Vero cells to antiproliferative IC50 for human HeLa cells; format: toxicity; conditions: Vero cells versus HeLa cells, read-out: Ratio IC50; how it was run: as §1
# [23] = test system: HEK293; assay: Antiproliferative activity in HEK293 cells by sulforhodamine B assay; format: cell-based; conditions: Homo sapiens; how it was run: as §2
# [24] = test system: MDA-MB-231; assay: Cytotoxic activity in human MDA-MB-231 cells by sulforhodamine B assay; format: functional; how it was run: as §3
# [25] = test system: MCF7; assay: Antiproliferative activity in human MCF7 cells by sulforhodamine B assay; format: functional, cell-based; how it was run: as §2
# [26] = test system: HeLa; assay: Antiproliferative activity in human HeLa cells by sulforhodamine B assay; format: functional, cell-based; how it was run: as §2
# [27] = Selectivity index, ratio of cytotoxic CC50 for HEK293 cells to cytotoxic CC50 for human KB cells; format: toxicity; conditions: HEK293 cells versus KB cells, read-out: Selectivity Index; how it was run: as §1
# [28] = Cytotoxic activity in HEK293 cells by sulforhodamine B assay; format: cell-based; conditions: human; how it was run: as §2
# [29] = test system: SiHa; assay: Cytotoxic activity in human SiHa cells by sulforhodamine B assay; format: functional; how it was run: as §3
# [30] = Selectivity index, ratio of antiproliferative IC50 for African green monkey Vero cells to antiproliferative IC50 for human MCF7 cells; format: toxicity; conditions: Vero cells versus MCF7 cells, read-out: Ratio IC50; how it was run: as §1
# [31] = Selectivity index, ratio of cytotoxic CC50 for HEK293 cells to cytotoxic CC50 for human Hep2 cells; format: toxicity; conditions: HEK293 cells versus Hep2 cells, read-out: Selectivity Index; how it was run: as §1
# [32] = Selectivity index, ratio of cytotoxic CC50 for HEK293 cells to cytotoxic CC50 for human MDA-MB-231 cells; format: toxicity; conditions: HEK293 cells versus MDA-MB-231 cells, read-out: Selectivity Index; how it was run: as §1
# [33] = Selectivity index, ratio of cytotoxic CC50 for African green monkey Vero cells to cytotoxic CC50 for human Hep2 cells; format: toxicity; conditions: Vero cells versus Hep2 cells, read-out: Selectivity Index
# [34] = test system: MCF7; assay: Cytotoxic activity in human MCF7 cells by sulforhodamine B assay; format: functional; how it was run: as §3
# [35] = test system: SiHa; assay: Antiproliferative activity in human SiHa cells by sulforhodamine B assay; format: functional, cell-based; how it was run: as §2
# [36] = Selectivity index, ratio of cytotoxic CC50 for HEK293 cells to cytotoxic CC50 for human SiHa cells; format: toxicity; conditions: HEK293 cells versus SiHa cells, read-out: Selectivity Index; how it was run: as §1
# [37] = Selectivity index, ratio of antiproliferative IC50 for HEK293 cells to antiproliferative IC50 for human SiHa cells; format: toxicity; conditions: HEK293 cells versus SiHa cells, read-out: Ratio IC50; how it was run: as §1
# [38] = test system: DU-145; assay: Cytotoxic activity in human DU145 cells by sulforhodamine B assay; format: functional; how it was run: as §3
# [39] = Selectivity index, ratio of antiproliferative IC50 for African green monkey Vero cells to antiproliferative IC50 for human DU145 cells; format: toxicity; conditions: Vero cells versus DU145 cells, read-out: Ratio IC50
# [40] = Selectivity index, ratio of antiproliferative IC50 for HEK293 cells to antiproliferative IC50 for human DU145 cells; format: toxicity; conditions: HEK293 cells versus DU145 cells, read-out: Ratio IC50
# [41] = Selectivity index, ratio of antiproliferative IC50 for HEK293 cells to antiproliferative IC50 for human Hep2 cells; format: toxicity; conditions: HEK293 cells versus Hep2 cells, read-out: Ratio IC50
# [42] = Selectivity index, ratio of cytotoxic CC50 for HEK293 cells to cytotoxic CC50 for human DU145 cells; format: toxicity; conditions: HEK293 cells versus DU145 cells, read-out: Selectivity Index
# [43] = Selectivity index, ratio of antiproliferative IC50 for African green monkey Vero cells to antiproliferative IC50 for human MDA-MB-231 cells; format: toxicity; conditions: Vero cells versus MDA-MB-231 cells, read-out: Ratio IC50
# [44] = Selectivity index, ratio of antiproliferative IC50 for African green monkey Vero cells to antiproliferative IC50 for human Hep2 cells; format: toxicity; conditions: Vero cells versus Hep2 cells, read-out: Ratio IC50; how it was run: as §1
# [45] = Selectivity index, ratio of cytotoxic CC50 for African green monkey Vero cells to cytotoxic CC50 for human DU145 cells; format: toxicity; conditions: Vero cells versus DU145 cells, read-out: Selectivity Index; how it was run: as §1
# [46] = Selectivity index, ratio of antiproliferative IC50 for HEK293 cells to antiproliferative IC50 for human MDA-MB-231 cells; format: toxicity; conditions: HEK293 cells versus MDA-MB-231 cells, read-out: Ratio IC50
smiles,measurement,setting,value
C=C(C)[C@@H]1CC[C@]2(C(=O)O)CC[C@]3(C)[C@H](CC[C@@H]4[C@@]5(C)CC[C@H](O)C(C)(C)[C@@H]5CC[C@]43C)[C@@H]12 [BETULINIC ACID],selectivity ratio,[1],12
same,pIC50,[2],< 3.30
same,selectivity ratio,[3],0.4
same,CC50,[4],48200 nM
same,CC50,[5],38100 nM
same,selectivity ratio,[6],1
same,selectivity ratio,[7],7
same,pIC50,[8],< 3.30
same,selectivity ratio,[9],13
same,pIC50,[10],4.55
same,selectivity ratio,[11],6
same,selectivity ratio,[12],1.6
same,pIC50,[13],< 3.30
same,CC50,[14],32600 nM
same,pIC50,[15],4.14
same,selectivity ratio,[16],2.5
same,selectivity ratio,[17],1.6
same,selectivity ratio,[18],0.7
same,CC50,[19],15600 nM
same,selectivity ratio,[20],2.4
same,selectivity ratio,[21],2.6
same,selectivity ratio,[22],1.5
same,pIC50,[23],3.47
same,CC50,[24],94300 nM
same,pIC50,[25],4.25
same,pIC50,[26],4.32
same,selectivity ratio,[27],5.1
same,CC50,[28],80000 nM
same,CC50,[29],28900 nM
same,selectivity ratio,[30],1.3
same,selectivity ratio,[31],1.6
same,selectivity ratio,[32],0.8
same,selectivity ratio,[33],1.3
same,CC50,[34],49600 nM
same,pIC50,[35],4.15
same,selectivity ratio,[36],2.8
same,selectivity ratio,[37],4.8
same,CC50,[38],> 500000 nM
CC(=O)O[C@@]12CO[C@@H]1C[C@H](O)[C@@]1(C)C(=O)[C@H](O)C3=C(C)[C@@H](OC(=O)[C@H](O)[C@@H](NC(=O)OC(C)(C)C)c4ccccc4)C[C@@](O)([C@@H](OC(=O)c4ccccc4)[C@H]21)C3(C)C [DOCETAXEL ANHYDROUS],selectivity ratio,[1],2.2
same,pIC50,[2],8.00
same,selectivity ratio,[3],6.8
same,CC50,[4],60 nM
same,selectivity ratio,[39],13
same,CC50,[5],1300 nM
same,selectivity ratio,[40],11
same,selectivity ratio,[6],1.4
same,selectivity ratio,[7],1.6
same,pIC50,[8],7.15
same,selectivity ratio,[9],5.9
same,selectivity ratio,[41],1.8
same,selectivity ratio,[42],2
same,selectivity ratio,[43],1.9
same,pIC50,[10],7.30
same,selectivity ratio,[44],2.2
same,selectivity ratio,[11],11
same,selectivity ratio,[12],14.4
same,pIC50,[13],7.22
same,selectivity ratio,[45],1.6
same,selectivity ratio,[46],1.6
same,CC50,[14],90 nM
same,pIC50,[15],6.89
same,selectivity ratio,[16],17.7
same,selectivity ratio,[17],160
same,selectivity ratio,[18],130
same,CC50,[19],180 nM
same,selectivity ratio,[20],7.2
same,selectivity ratio,[21],2.6
same,selectivity ratio,[22],1.9
same,pIC50,[23],6.96
same,CC50,[24],190 nM
same,pIC50,[25],8.00
same,pIC50,[26],7.15
same,selectivity ratio,[27],8.8
same,CC50,[28],1600 nM
same,CC50,[29],220 nM
same,selectivity ratio,[30],13
same,selectivity ratio,[31],26.6
same,selectivity ratio,[32],8.4
same,selectivity ratio,[33],21.6
same,CC50,[34],10 nM
same,pIC50,[35],7.05
same,selectivity ratio,[36],7.3
same,selectivity ratio,[37],1.2
same,CC50,[38],810 nM

# — ChEMBL document CHEMBL4130545, “Lupane-Type Triterpenes of Phoradendron vernicosum” (J Nat Prod, 2017)
